ChEMBL document CHEMBL4513216, “Probing the Open Global Health Chemical Diversity Library for Multistage-Active Starting Points for Next-Generation Antimalarials” (ACS Infect Dis, 2020)

Assay: Toxicity liver stage against HepG2, at 10uM
Type: cell-based
Parameters: test concentration 10 uM, cell line HepG2-A16-CD81EGFP
Settings: human, HepG2-A16-CD81EGFP cells; read-out: INHIBITION
Summary of the method: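 Uninfected HepG2-A16-CD81EGFP cells, 3 × 10^3 per well, 1536-well, plated on prespotted compound at 10 μM final, parasite-free screening media added to match infected plates; puromycin 10 μM positive, DMSO 0.5% negative; run in parallel with 48 h PbLuc assay at 37 °C, 5% CO2; viability by CellTiter-Glo luminescence, normalized to controls.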

SMILES | cytotoxicity at 10 µM
c1cnc(NC2COC3(CCN(Cc4cc[nH]n4)CC3)C2)nc1 (stereo not given) | -1.17%
CCC(CO)N(Cc1cccs1)C(=O)CNS(=O)(=O)c1cccs1 (stereo not given) | 4.98%
CC(C)N(C)Cc1cncc2c1CCN(Cc1ccoc1)C2 | -109%
CC(C)(C)c1ncc2c(n1)CN(C(=O)c1ccc3[nH]cnc3c1)C2 | -2.62%
COc1ccccc1C(C)CC(=O)N1CCN(S(N)(=O)=O)CC1 (stereo not given) | -51.3%
CC1(C(=O)N2CCSCC2)CNCCO1 (stereo not given) | 4.79%
CC(O)CN(C(=O)NC1CC1)C(C)C (stereo not given) | 13.1%
COc1cc(CN(C)Cc2cccnc2)c(SC)cc1OC | 2.3%
CCOCc1cnc2n1CCN(C(=O)c1cn(C)c3ccccc13)C2C (stereo not given) | -108%
CC(C1CC1)N(CC(=O)NCC(F)(F)F)C1CC1 (stereo not given) | -4.42%
O=C(c1ccncc1)N1CCN2C[C@H](Oc3cccc(F)c3)C[C@H]2C1 | 8.28%
CCn1cc(NC(=O)NCCN2CCCCCC2=O)cn1 | 0.107%
CCS(=O)(=O)N1C[C@@H](c2ccccc2)[C@@]2(CCNC2=O)C1 | -108%
O=C(c1cnccn1)N1CCCC(Cc2cncc3ccccc23)C1 (stereo not given) | -31.4%
CN1CCC(N(C)C[C@H]2CC[C@@H](Cc3cccc(O)c3)O2)CC1 | -12.2%
Cn1cccc1-c1cc(C(=O)N2CCCC2c2ccc(C(N)=O)s2)[nH]n1 (stereo not given) | -1.33%
Cc1nccc(-c2cccc(NCc3nc(C(C)C)no3)c2)n1 | 5.75%
O=C(C1CC1)N1CCc2[nH]cnc2C12CCN(C1CCOCC1)CC2 | -1.16%
O=C1COc2cccc(OCc3ccccn3)c2N1 | 2.2%
COC(=O)c1cccn1C1CCN(C(=O)c2cn[nH]c2C)CC1 | -7.64%
Cc1cc(C)c2c(N3CCC(O)(Cn4ccnc4)CC3)ncnc2n1 | -3.28%
O=S(=O)(N1CCCC1)N1CCN(CC2CCCO2)CC1 (stereo not given) | -0.185%

SMILES | cytotoxicity at 10 µM
Cc1n[nH]c(C)c1CCNC(=O)Nc1ccc(S(C)(=O)=O)cc1 | -5.01%
Cn1cnnc1C1CCCN(C(=O)NCCCn2cccn2)C1 (stereo not given) | -5.42%
c1ccc(-c2nc3c(c(NCCCn4cncn4)n2)CCNCC3)nc1 | -45.6%
Cn1nccc1-c1cnc2n1CCNC21CCN(C(=O)C2(C)CC2)CC1 | -111%
c1cc(-c2nnc3sc(CCN4CCCC4)nn23)ccn1 | -4.31%
Cc1cccc(CN2CCO[C@H]3[C@@H](OCc4ccncc4)CC[C@@H]32)n1 | -85.4%
CCc1c(C)n(CC(=O)OC)c2nc3ccccc3n2c1=O | 1.44%
Cc1ccc(-c2ccnc(NC(C)c3n[nH]c(=O)[nH]3)n2)c(C)n1 (stereo not given) | 1.33%
CC(C)Nc1cccc(CC2CCN(C)C2)n1 (stereo not given) | -27.6%
C[C@H]1C[C@@H]2CCN(C(=O)c3ccncn3)C[C@H]2O1 | -18.4%
Cc1cccc(Cc2nc3c([nH]2)CCCNC3=O)c1 | -12.9%
CC(C)NC(=O)N1C[C@@H]2C[C@H](C(=O)NCc3ccccc3)[C@H](C1)O2 | -0.594%
Cc1nnc(CSc2ccc(C(F)(F)F)cn2)o1 | -6.51%
CC(=O)N1CCc2c(nc(N(C)C)nc2N(C)CCO)C1 | -2.48%
CCn1nc(C)c(CN2CCC(c3ccn[nH]3)C2)c1C (stereo not given) | -0.125%
Cn1cnnc1C1CCCN(C(=O)COc2ccccc2Cl)C1 (stereo not given) | -14.2%
CC1CCC(O)(CN2CCN(CCNC(=O)C3CCC3)CC2)CC1 (stereo not given) | -0.118%
COc1ccc(CN2CCOC[C@H](OCc3ccccc3)C2)cc1 | 2.79%
CN1CCN(CCNC(=O)C(OC2CCCC2)c2ccccc2)CC1 (stereo not given) | -9.43%
CC(C)[C@H]1CN(Cc2ccccn2)C[C@@H]1NC(=O)CCS(C)(=O)=O | -7.04%
CCc1nc(NS(=O)(=O)c2ccc(C)cc2Cl)no1 | -1.51%
COc1ccc(C(=O)NS(=O)(=O)c2ccc(CNC(C)=O)s2)cc1 | 1.81%

SMILES | cytotoxicity at 10 µM
Fc1ccccc1CN1CCCN(c2ncnc3[nH]ccc23)CC1 | -5.86%
Cc1cnn(CC2CN(CC(=O)Nc3ccnn3C(C)C)CCO2)c1 (stereo not given) | -8.06%
COC(=O)c1cc(OC)c(OC)cc1NCc1c(C)noc1C | 4%
Cc1ccc(N2CCCC(c3[nH]ncc3Cc3ccccc3)C2)nn1 (stereo not given) | 10.4%
N#Cc1cc(F)c(NCCc2ccc(S(N)(=O)=O)cc2)c(F)c1 | -53.9%
COCCN1CCOCC12CCN(C(=O)c1cccnc1)CC2 | -73.1%
CCn1ccnc1CN(C)C1CCCN(Cc2ccccc2F)C1 (stereo not given) | 4.77%
CC(Cn1cccn1)NCc1cnc(N2CCCC2)nc1 (stereo not given) | -13%
CC(Cn1cccn1)NC(=O)NCCc1ccc(Cl)s1 (stereo not given) | -3.56%
Cc1cnc(NC(=O)c2cccc(CN(C)Cc3ncccc3C)c2)s1 | 14.2%
Cn1ccc(CN2CCC3(CCCN3CC3CC3)CC2)n1 | -92.4%
CC(CO)(NC(=O)Nc1nnc(C(F)F)s1)C1CC1 (stereo not given) | 9.23%
Cc1nccn1-c1cccc(N2CCC(OCC3CCCCO3)CC2)n1 (stereo not given) | 11.3%
Cc1ccc(-c2cc(CN3CCc4cnc(C)nc4C3)on2)cc1 | 4.88%
Cc1csc(CN2CCC(C(=O)O)(n3ccc(-c4ccco4)n3)CC2)n1 | -127%
O=C(COCC1CCCO1)N(Cc1cccnc1)c1ccc(F)cc1 (stereo not given) | -2.04%
CCCS(=O)(=O)N1CCC2(CC1)COCCN(C(C)=O)C2 | 15.9%
CCc1[nH]c2c(CNc3cncc(C(=O)N(C)C)n3)cc(F)cc2c1C | 3.86%
CN(C)C1CCN(C(=O)c2cc(-c3ccn(C)n3)n3ccccc23)CC1 | -117%
Cc1nc(CN2C(=O)CC[C@@H]3[C@H]2CCN3C(=O)C2CCCO2)cs1 (stereo not given in full) | -9.33%
CN(Cc1cnc(N)nc1)C(=O)c1coc(COc2ccccc2)n1 | 1.58%
CCc1nnsc1C(=O)N1CCOC(c2nc(C(C)C)n[nH]2)C1 (stereo not given) | 1.23%

SMILES | cytotoxicity at 10 µM
Cc1ccc(-c2ncc(CN3CCN(S(N)(=O)=O)CC3)s2)o1 | -3.41%
Cc1noc(CNC(=O)NCCc2ccc(Cl)cc2)n1 | 6.93%
CN(C)CC1(O)CCN(C(=O)Cc2ccc(Cl)c(Cl)c2)C1 (stereo not given) | -4%
COc1ccc2c(c1)C(=O)N(C)C1(CCN(C(=O)OC(C)(C)C)CC1)N2 | 25.1%
CCCn1ccnc1CN1CCC(O)(CN2CCCCC2)C1 (stereo not given) | -6.12%
CNC(=O)CC1CC2(CCN(c3ncccn3)CC2)c2ccccc21 (stereo not given) | 11.6%
CN1CC(c2n[nH]c(=O)n2-c2cccc(Cl)c2)CC1=O (stereo not given) | 3.24%
CN(C)C(=O)N1CCC2(CC1)C(c1cnn(C)c1)CC(=O)N2C (stereo not given) | -78.2%
O=C(NC1CC1)c1ccccc1NCc1cn2cccnc2n1 | 5.38%
O=C(NCc1cccnc1)C1=NOC2(CCN(S(=O)(=O)C3CC3)C2)C1 (stereo not given) | -7.36%
COc1ccccc1C(O)CNC(=O)Nc1ncccc1C (stereo not given) | -8.65%
Cc1ccc(C(=O)N2CCOC3(CCCC3)C2)c(=O)[nH]1 | 7.87%
O=C(c1cccc(F)c1)N1CCc2ncc(Cn3cccn3)n2CC1 | 2.05%
Cc1ccc(NCc2ccc(C#N)cc2)cc1-n1cnnn1 | -0.657%
Cc1c(CN2CCCC(C(=O)Nc3ccccc3)C2)cc(C#N)n1C (stereo not given) | 6.75%
CC(CNCC1(S(C)(=O)=O)CCOCC1)c1ccc(F)cc1 (stereo not given) | -5.06%
CCSCCC(=O)Nc1ncn(Cc2ccccc2)n1 | 4.74%
CS(=O)(=O)NCc1cnc2n1CCN(Cc1cccs1)CC2 | 3.04%
COc1ccc(C(=O)N2CCCCC2Cn2cccn2)c(F)c1 (stereo not given) | -5.38%
COc1ccccc1-c1c[nH]c(C2CCCN2)n1 (stereo not given) | 0.276%
CC(c1ccccn1)N(C)Cc1ccc(-n2cncn2)cc1 (stereo not given) | 5.33%
O=C1C(N2CCOCC2)CCCN1Cc1cccc(C(F)(F)F)c1 (stereo not given) | 0.174%

SMILES | cytotoxicity at 10 µM
O=C(c1nc2c(o1)CN(CC1CC1)C2)N1CCCC1 | -163%
CCc1ccc(C(NC(=O)CCS(C)(=O)=O)C(C)(C)C)o1 (stereo not given) | -3.58%
O=C1NCCCC[C@@H]1NC(=O)C1(N2CCCCC2)Cc2ccccc2C1 | -4.3%
COCCN1C(=O)CCC12CCC(NCc1cccnc1OC)CC2 (stereo not given) | 8.64%
O=C(c1c[nH]cn1)N1CCCn2c(nnc2Cn2cccc2)C1 | 0.399%
CN(C)C(=O)c1ccc(N2CCC3(CCC(=O)N(CCO)C3)CC2)nc1 | 3.8%
COCCN(C)C(C(=O)O)c1ccc(C)c(C)c1 (stereo not given) | -9.47%
CC(=O)c1ccc(N2CCC(CO)(CCOc3ccccc3)CC2)nc1 | 28.1%
CNC(=O)CN1C(=O)CN(C(=O)COC)CCC(OC)c2ccccc21 (stereo not given) | -8.12%
CN1CCCC(c2ccnc(C(=O)NC3CC3)c2)C1 (stereo not given) | -29.5%
CCc1nnc(CNc2ccc(CC(=O)N3CCSCC3)cc2)o1 | 7.37%
O=C(NCCN1CCc2ccccc21)c1cc(-c2ccc(O)cc2)n[nH]1 | 1.91%
CN(C)S(=O)(=O)NCC1(c2ccccc2Br)CC1 | 1.94%
CC(=O)N1CCO[C@@H]2CN(C(=O)c3cc(C)oc3C)CC[C@@H]2C1 | 10.5%
CNC(=O)[C@@]12CCO[C@@H]1CCN(Cc1c(C)noc1C)C2 | -70.5%
O=C(c1ccncc1)N1CCCC(C2=Nc3ccccc3S(=O)(=O)N2)C1 (stereo not given) | 4.26%
CN(C)[C@@H]1CCN(S(C)(=O)=O)[C@H]1Cc1ccccc1 | 11.7%
Cc1nc(C)n(CC2CCCN(CC(=O)Nc3c(C)n[nH]c3C)C2)n1 (stereo not given) | 0.813%
O=C(CCc1ccccc1)N1CCCCC1Cn1cccn1 (stereo not given) | 3.78%
CNc1ccc(CC2CCCN(C(=O)c3cnc(C)nc3)C2)nn1 (stereo not given) | -1.2%
CN(Cc1ccccn1)C(=O)c1nc(S(C)(=O)=O)n2ccccc12 | -8.01%
O=C(c1ccoc1)N1CCO[C@]2(CCC[C@H]2COCc2cccnc2)C1 | 4.58%
